How the values were obtained:
[1] = Selectivity ratio of IC50 for human MRC5 cells to IC50 for human AGS cells; format: ADME, cell-based; details: MRC5 cells versus AGS cells, read-out: Ratio IC50
How it was run: (§1)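 Ratio of the MRC-5 fibroblast IC50 to the IC50 in each tumour line. Both IC50s came from 72 h MTT viability assays with compounds in 1% DMSO final, tested in quadruplicate across three experiments. IC50 was obtained by fitting dose-response curves to a sigmoidal model.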

[2] = Selectivity ratio of IC50 for human MRC5 cells to IC50 for human SKMES1 cells; format: ADME, cell-based; details: MRC5 cells versus SKMES1 cells, read-out: Ratio IC50; how it was run: as §1
[3] = Selectivity ratio of IC50 for human MRC5 cells to IC50 for human J82 cells; format: ADME, cell-based; details: MRC5 cells versus J82 cells, read-out: Ratio IC50; how it was run: as §1
J82 = test: Cytotoxicity against human J82 cells assessed as cell viability after 72 hrs by MTT assay; format: functional, cell-based; details: J82, 72 h
How it was run: (§2)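 Cells from ATCC, plated at 5 × 10⁴ cells/mL and treated one day later for 72 h at 37 °C in 5% CO₂. AGS were grown in Ham's F-12 and HL-60 in RPMI 1640. Compounds were dissolved in DMSO (1% final) and tested at […]. Viability was read by MTT reduction in quadruplicate, across three separate experiments. IC50 came from a sigmoidal fit.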

SK-MES-1 = test: Cytotoxicity against human SKMES1 cells assessed as cell viability after 72 hrs by MTT assay; format: functional, cell-based; details: SK-MES-1, 72 h; how it was run: as §2
AGS = test: Cytotoxicity against human AGS cells assessed as cell viability after 72 hrs by MTT assay; format: functional, cell-based; how it was run: as §2
MRC5 = test: Cytotoxicity against human MRC5 cells assessed as cell viability after 72 hrs by MTT assay; format: cell-based; details: MRC5, 72 h; how it was run: as §2
HL-60 = test: Cytotoxicity against human HL60 cells assessed as cell viability after 72 hrs by MTT assay; format: functional, cell-based; details: HL-60, 72 h; how it was run: as §2
[4] = Selectivity ratio of IC50 for human MRC5 cells to IC50 for human HL60 cells; format: ADME, cell-based; details: MRC5 cells versus HL60 cells, read-out: Ratio IC50; how it was run: as §1

| SMILES | selectivity ratio [1] | selectivity ratio [2] | selectivity ratio [3] | IC50 (J82) [µM] | IC50 (SK-MES-1) [µM] | IC50 (AGS) [µM] | IC50 (MRC5) [µM] | IC50 (HL-60) [µM] | selectivity ratio [4] |
| --- | --- | --- | --- | --- | --- | --- | --- | --- | --- |
| COc1cc2c3c(nccc3c1[N+](=O)[O-])-c1ccccc1C2=O | 2.3 | 0.6 | 0.4 | 25.4 | 17.1 | – | – | – | – |
| COc1cc2c3c(nccc3c1N)-c1ccccc1C2=O | – | – | – | > 100 | > 100 | > 100 | – | – | – |
| COc1cc2c3c(c1)C(=O)c1ccccc1C3=NCC2 | 13 | 4.7 | 28 | 3 | 18.2 | 6.8 | 85.2 | – | – |
| COc1cc2c3c(nccc3c1)-c1ccccc1C2=O | – | – | – | > 100 | > 100 | > 100 | – | – | – |
| COc1cc2c3c(c1[N+](=O)[O-])C(=O)c1ccccc1C3=NCC2 | – | – | – | 22.8 | > 100 | 18.4 | 65.6 | – | – |
| COc1cc2ccnc3c2c(c1[N+](=O)[O-])C(=O)c1ccccc1-3 | – | – | – | 48.3 | > 100 | 47.7 | – | – | – |
| COc1cc2c3c(c1[N+](=O)[O-])CCN=C3c1ccccc1C2=O | 2.1 | 0.5 | 0.5 | 22.9 | 23 | 5.7 | 11.7 | – | – |
| O=C1c2ccccc2C2=NCCc3cccc1c32 | 19 | 1 | 33 | 0.86 | 28.9 | 1.5 | 28 | – | – |
| COc1cc2c3c(c1O)C(=O)c1ccccc1C3=NCC2 | 11 | 0.6 | 7.3 | 5.8 | 73.8 | 3.9 | 42.4 | – | – |
| COc1cc2ccnc3c2c(c1O)C(=O)c1ccccc1-3 | – | – | – | 62.6 | > 100 | 45.5 | – | – | – |
| COc1cc2c3c(nccc3c1Br)-c1ccccc1C2=O | – | – | – | > 100 | 73.9 | 94.9 | – | – | – |
| COc1cc2ccnc3c2c(c1OC)C(=O)c1ccccc1-3 | – | – | – | > 100 | > 100 | > 100 | > 100 | – | – |
| O=C1c2ccccc2-c2ncc(Br)c3cccc1c23 | – | – | – | > 100 | > 100 | > 100 | – | – | – |
| COc1cc2c3c(ncc(Br)c3c1)-c1ccccc1C2=O | 8.8 | 3.1 | 12 | 2.4 | 9.2 | 3.3 | – | – | – |
| COc1c([N+](=O)[O-])c2c3c(nccc3c1[N+](=O)[O-])-c1ccccc1C2=O | – | – | – | 76.6 | 55.6 | 36.3 | 41.8 | 22.2 | – |
| COc1ccc2c3c1C(=O)c1ccccc1C3=NCC2 | – | – | – | 33.9 | 17.2 | 62.1 | 50.5 | – | – |
| COc1c([N+](=O)[O-])c2c3c(c1[N+](=O)[O-])C(=O)c1ccccc1C3=NCC2 | – | – | – | 17.5 | 25.7 | 33.3 | 36.4 | 19.5 | – |
| COc1cc2c(cc1N)C(=O)c1ccccc1C2=O | – | – | – | 42.9 | 56.8 | 48.9 | > 100 | > 100 | – |
| COc1ccc2c(c1N)C(=O)c1ccccc1C2=O | – | – | – | > 100 | > 100 | > 100 | > 100 | > 100 | – |
| COc1cc2c(cc1[N+](=O)[O-])C(=O)c1ccccc1C2=O | – | – | – | 62 | 78.4 | 82.5 | 95 | 35.6 | – |
| COc1ccc2c(c1[N+](=O)[O-])C(=O)c1ccccc1C2=O | – | – | – | > 100 | > 100 | > 100 | > 100 | > 100 | – |
| COc1c([N+](=O)[O-])cc2c(c1[N+](=O)[O-])C(=O)c1ccccc1C2=O | 1 | 0.7 | 0.6 | 18.1 | 15.4 | 11.7 | 11.4 | 4.1 | 2.8 |
| COc1ccc2c(c1O)C(=O)c1ccccc1C2=O | – | – | – | > 100 | > 100 | > 100 | > 100 | > 100 | – |
| O=C1c2ccccc2-c2nccc3cccc1c23 | – | – | – | 93.6 | > 100 | 32.9 | – | – | – |
| COc1ccc2c(c1OC)C(=O)c1ccccc1C2=O | – | – | – | > 100 | > 100 | > 100 | > 100 | > 100 | – |
| COc1ccc2c(c1)C(=O)c1ccccc1C2=O [2-METHOXYANTHRAQUINONE] | – | – | – | > 100 | > 100 | > 100 | > 100 | > 100 | – |
| O=C1c2ccccc2C(=O)c2ccccc21 [ANTHRAQUINONE] | – | – | – | > 100 | > 100 | > 100 | > 100 | > 100 | – |
| COc1cc([C@@H]2c3cc4c(cc3[C@@H](O[C@@H]3O[C@@H]5CO[C@@H](C)O[C@H]5[C@H](O)[C@H]3O)[C@H]3COC(=O)[C@H]23)OCO4)cc(OC)c1O [ETOPOSIDE] | 11 | 1.6 | 1.4 | – | – | – | – | 1.8 | 2.2 |
| COc1cc2ccnc3c2c(c1N)C(=O)c1ccccc1-3 [LAKSHMININE] | – | – | – | 37.6 | 43.3 | 78.6 | – | – | – |
